From PubChem
ALR inh – inhibitors of human sulfhydryl oxidase ALR; purified ALR, DTT oxidation, H2O2 HRP-luminol luminescence; 290,000 compounds, 3.8% hits; inhibition, % (test concentration not listed);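 active means mean replicate inhibition above about 79%, with every replicate also reaching it, limit read from the data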
Target sequence (P55789 whole entry, looked up): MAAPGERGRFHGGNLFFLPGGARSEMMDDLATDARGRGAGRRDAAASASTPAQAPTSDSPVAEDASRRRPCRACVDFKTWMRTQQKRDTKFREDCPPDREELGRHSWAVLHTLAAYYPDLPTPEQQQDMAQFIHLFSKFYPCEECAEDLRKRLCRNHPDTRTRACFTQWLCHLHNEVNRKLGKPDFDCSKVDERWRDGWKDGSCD
Rtt109 Vps75 – blocks Candida albicans Rtt109/Vps75 acetyltransferase activity; purified Rtt109/Vps75, ThioGlo CoA-SH fluorescence, 4 h; inhibition, % at 34.9 µM; 330,000 compounds, 0.16% hits; AID 540336;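 active means inhibition of at least 50% in every replicate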
HDAC3 inhib – blocks human histone deacetylase 3 | O15379 | recombinant HDAC3, fluorogenic peptide/trypsin coupled, fluorescence | inhibition, % at 8.3 µM | 320,000 compounds, 0.15% hits | AID 2718; in the data active means inhibition above about 26%, passing the limit was not always enough
FAS-TE inh – blocks the thioesterase domain of human fatty acid synthase. P49327. recombinant FAS-TE, OMFH fluorogenic substrate, fluorescence endpoint. inhibition, % at 15 µM. 360,000 compounds, 0.67% hits. AID 602261;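 active means compounds whose normalised, plate-corrected inhibition of enzyme fluorescence in the single-dose primary screen is 50% or more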;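 further: 0% = DMSO with enzyme and 100% = substrate without enzyme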
UCH37 DUB inh – human UCH37 deubiquitinating enzyme inhibition | inhibition, % (no concentration beside the values) | purified proteasome/UCH37, Ub-AMC cleavage fluorescence | 330,000 compounds, 0.33% hits | Q9Y5K5;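 active means mean inhibition over replicate wells above about 20%, limit read from the data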;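 further: 0% = compound-free wells with enzyme and 100% = wells lacking proteasome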
Target sequence (Q9Y5K5 whole entry, looked up): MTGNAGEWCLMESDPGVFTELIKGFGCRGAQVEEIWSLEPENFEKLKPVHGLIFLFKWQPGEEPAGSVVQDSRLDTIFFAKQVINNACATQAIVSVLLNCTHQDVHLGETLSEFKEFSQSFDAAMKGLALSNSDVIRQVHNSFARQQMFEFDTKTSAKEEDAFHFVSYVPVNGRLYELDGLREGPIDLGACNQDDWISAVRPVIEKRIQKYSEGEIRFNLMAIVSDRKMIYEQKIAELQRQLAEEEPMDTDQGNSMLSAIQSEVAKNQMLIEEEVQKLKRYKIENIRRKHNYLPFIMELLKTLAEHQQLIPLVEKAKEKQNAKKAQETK
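Material: human UCH37 enzyme supplied as purified proteasome complex / Amount: 0.15 nM proteasome as dispensed / Buffer or medium: pH 7.4 Tris-HCl (50 mM) with ovalbumin, ATP-MgCl2, DTT / Times: preincubation 30 min, reaction 25 min, room temperature / Technique: AMC fluorescence from Ub-AMC cleavage, excitation 355 nm, emission 460 nm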
M18AAP inhibitor – blocks P. falciparum M18 aspartyl aminopeptidase. recombinant PfM18AAP, H-Glu-NHMec fluorogenic cleavage. inhibition, % at 7.35 µM. 290,000 compounds, 1.2% hits;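 active means inhibition above the campaign mean inhibition over all tested compounds plus 3 SD, cut at about 28% in these data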;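 further: 0% = plate median of test compound wells and 100% = 2 mM ZnCl2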
Starred values were filed as active, the others as inactive; / = not tested or not shown. In the library only some 4.6% were active in any assay of this set; here they are far more common.

SMILES	ALR inh	Rtt109 Vps75	HDAC3 inhib	FAS-TE inh	UCH37 DUB inh	M18AAP inhibitor
CCOc1ccccc1C(=O)NC1CC2CCCC(C1)N2Cc1nnnn1Cc1ccco1 (stereo unspecified)	/	-7	/	2	0	-17
C=C(C)CNC(=S)NN=C(C)c1ccc(-n2ccnc2)cc1	/	/	/	/	3	/
O=C(NC1CCCCCC1)C(=S)NC1CCCCC1	-1	-2	7	-1	1	30*
O=C(CCC1CCCCC1)Nc1ccccc1-c1ccccc1	0	-15	5	18	4	5
O=C(NN=Cc1coc2ccc(Cl)cc2c1=O)c1ccc(O)cc1	/	/	/	/	-4	/
CN1CCN(CCC(=O)NN=Cc2cc3c(cc2[N+](=O)[O-])OCO3)CC1	/	/	/	/	5	/
CN(C)c1ccc(NC(=O)c2cc3c(=O)n4ccccc4nc3n2C)cc1	82*	4	-3	-5	-63	-6
Cc1ccc(NC(=O)CSCC(=O)NC2(C)CCS(=O)(=O)C2)cc1 (stereo unspecified)	99*	2	1	-3	1	/
Cc1nnsc1C(=O)NNc1ccc(Cl)cc1	-16	2	2	-4	3	2
COC(=O)c1[nH]c2ccc(C)cc2c1NC(=O)Nc1ccccc1OC	97*	8	-4	9	-11	-1
CC(C)CC1Nc2ccc(C(=O)NCc3ccc4c(c3)OCO4)cc2NC1=O (stereo unspecified)	-1	-4	-3	2	6	29*
CCOC(=O)N1CCN(C(=O)CS(=O)(=O)Cc2nc(-c3cccc(OC)c3)oc2C)CC1	-2	1	2	-6	5	3
Cc1[nH]c(=S)c(C#N)c(-c2ccccc2)c1C(=O)Nc1ccccc1	70	-2	2	-2	5	28*
CN1C(=O)c2ccccc2NC(=O)[C@]12O[C@@H]2c1cccc(O)c1	99*	1	-2	-9	-3	/
C=CCn1c(-c2ccc(Cl)cc2)c[nH]c1=S	97*	18	-2	-10	0	-6
O=C1CSC(=NN=Cc2ccccc2Cl)N1CC1CC1	/	/	/	/	6	/
Nc1ccc(Oc2ccccc2-c2ccccc2)cc1	99*	3	-1	26	1	/
CCc1cc2c(Nc3ccc(O)cc3)nc(C)nc2s1	100*	8	5	-1	5	-10
Cc1cc(C(=O)NNC(=O)Nc2ccccc2)no1	28	5	-6	-4	0	-8
COc1cccc(/C=N/Nc2cc(Cl)nc(C)n2)c1O	-1	16	9	-3	/	29*
O=C1NN(c2ccccc2)C(=O)/C1=C/c1coc2ccccc2c1=O	97*	-21	4	-11	/	2
CCOC(=O)C(=NC(C)C)NNc1cc(Cl)ccc1Cl	/	/	7	45	7	0
COc1ccc(C=NNC(=O)c2nn(C)cc2Cl)cc1CN1CCOCC1	/	/	/	/	7	/
C=CCn1cccc(C(=O)Nc2ccc(Cl)cc2)c1=O	-4	-3	-4	4	3	4
COc1cccc(C=NNC(=O)C(=O)NCc2ccco2)c1O	/	/	/	/	1	/
SMILES	ALR inh	Rtt109 Vps75	HDAC3 inhib	FAS-TE inh	UCH37 DUB inh	M18AAP inhibitor
COc1ccc2nc(Nc3ccccc3)sc2c1	94*	3	10	11	6	-5
O=C(/C=C/c1ccc(NC(=O)c2ccccc2-c2ccccc2C(=O)O)cc1)c1ccccc1	98*	2	6	1	-12	-13
CC(=O)c1cccc(NC(=O)CSc2nc(=O)n(Cc3ccccn3)c3c2CCC3)c1	99*	4	8	-3	7	/
Cc1ccc(-c2csc(CC(N)=O)n2)cc1	91*	-2	3	-2	-1	-1
CN(C)S(=O)(=O)c1cccc(C(=O)N2CCc3ccccc32)c1	-11	-14	5	-4	3	4
COCCN1CC(=O)N2C(c3cccc(OC)c3)c3[nH]c4ccccc4c3C[C@H]2C1=O (stereo partly specified)	99*	3	-4	3	1	-6
Cc1nc2sc(C(c3ccco3)N3CCN(c4ccc(F)cc4)CC3)c(O)n2n1 (stereo unspecified)	94*	-12	13	-4	8	-2
COc1ccc(-c2nc(CSCC(=O)NCCC3=CCCCC3)c(C)o2)cc1OC	100*	2	4	6	0	9
C=CCOc1ccc(/C(O)=C2\C(=O)C(=O)N(CCN(C)C)C2c2cccs2)cc1 (stereo unspecified)	-3	-7	-3	-6	24*	6
O=[N+]([O-])c1ccc(Oc2ccc(C=NO)cc2)nc1	/	/	/	/	4	/
COCCNC(=O)COc1ccc(Nc2ccccc2)cc1	99*	4	3	-6	1	9
Cc1cc(Cl)ccc1NC(=S)N1CCN(C(=O)C2CCCO2)CC1 (stereo unspecified)	/	8	-5	-15	0	2
COc1ccc(C(=O)Nc2ccc3c(c2)nc2n3CCSC2)cc1	99*	2	0	-9	4	4
COc1ccc(-c2nc(SC(CC(=O)NCCN3CCOCC3)c3cccs3)n[nH]2)cc1 (stereo unspecified)	97*	34	5	-6	6	7
Cn1nc(-c2ccc(Cl)cc2)c2cc(C(=O)NCCCN3CCOCC3)sc21	95*	-10	-35	4	-130	7
C=C(C)CC1Nc2ccccc2NC1CC(=C)C (stereo unspecified)	99*	10	4	-14	1	-11
Cc1cc(NCc2ccccn2)ccc1Br	99*	-5	-1	-1	1	14
O=c1cc(-c2ccc(Cl)cc2)oc(=O)[nH]1	-1	-16	1	-4	1	-15
CC(=NNC(=O)CC1N=C(Cc2ccccc2)NNC1=O)c1cccnc1 (stereo unspecified)	/	/	/	/	4	/
CCOC(=O)C(Sc1nn(C)c(=S)s1)C(C)=O (stereo unspecified)	94*	-6	12	-10	7	19
COC(=O)c1cc(S(=O)(=O)N2CCOCC2)c(Cl)cc1N1CCOCC1	-11	2	7	-9	6	-7
Cc1c(C)c(C)c(CON=Cc2cccs2)c(C)c1C	/	/	/	/	2	/
CCOC(=O)C1CCN(C2=NC(=O)/C(=C/c3ccc(Cl)cc3)S2)CC1	96*	-2	6	7	2	-5
CCn1cc(C(=O)NCCc2ccccc2)c(=O)c2cc(S(=O)(=O)N(C)C)ccc21	3	0	3	23	0	2
